High-throughput results as filed in PubChem.
Sampled rows, rich in hits. Any-hit rate of the full collection: about 2.5%.
TRPC4 inh: inhibitors of mouse TRPC4 channel, primary screen, Fluo4 calcium, HEK293 TRPC4beta/mu-opioid cells. Short transient receptor potential channel 4 (Mus musculus), Q9QUQ5. DAMGO-evoked Fluo4 calcium flux; active compounds read low. B-score at 10 µM. 0.39% of 300,000 active. AID 2247, 2010;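 active = B-score over 3 SD under the library average, no early fluorescence shift, positive overall ratio signal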
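Assay system: HEK293 cells with stable TRPC4beta plus mu-opioid receptor expression; Probe or stimulus: DAMGO in two steps, submaximal then maximal; Dosing: single-point compound dosing; Measured by: Fluo4 calcium-dye fluorescence, kinetic read; Read-out basis: B score from integrated Fluo4 fluorescence ratio.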
TRPC6 act: mouse TRPC6 channel activators, primary screen, cell-based, HEK293, membrane potential dye; HEK293-TRPC6 membrane potential dye fluorescence; active compounds read high; B-score at 10 µM; 0.13% of 310,000 active; AID 2550, 2010;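 active = B-score of the integrated fluorescence ratio above library mean plus 3 SD, and starting fluorescence ratio within library mean plus 5 SD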;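 also: higher score means more depolarization so channel activation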
Target sequence (Q61143 whole entry, looked up): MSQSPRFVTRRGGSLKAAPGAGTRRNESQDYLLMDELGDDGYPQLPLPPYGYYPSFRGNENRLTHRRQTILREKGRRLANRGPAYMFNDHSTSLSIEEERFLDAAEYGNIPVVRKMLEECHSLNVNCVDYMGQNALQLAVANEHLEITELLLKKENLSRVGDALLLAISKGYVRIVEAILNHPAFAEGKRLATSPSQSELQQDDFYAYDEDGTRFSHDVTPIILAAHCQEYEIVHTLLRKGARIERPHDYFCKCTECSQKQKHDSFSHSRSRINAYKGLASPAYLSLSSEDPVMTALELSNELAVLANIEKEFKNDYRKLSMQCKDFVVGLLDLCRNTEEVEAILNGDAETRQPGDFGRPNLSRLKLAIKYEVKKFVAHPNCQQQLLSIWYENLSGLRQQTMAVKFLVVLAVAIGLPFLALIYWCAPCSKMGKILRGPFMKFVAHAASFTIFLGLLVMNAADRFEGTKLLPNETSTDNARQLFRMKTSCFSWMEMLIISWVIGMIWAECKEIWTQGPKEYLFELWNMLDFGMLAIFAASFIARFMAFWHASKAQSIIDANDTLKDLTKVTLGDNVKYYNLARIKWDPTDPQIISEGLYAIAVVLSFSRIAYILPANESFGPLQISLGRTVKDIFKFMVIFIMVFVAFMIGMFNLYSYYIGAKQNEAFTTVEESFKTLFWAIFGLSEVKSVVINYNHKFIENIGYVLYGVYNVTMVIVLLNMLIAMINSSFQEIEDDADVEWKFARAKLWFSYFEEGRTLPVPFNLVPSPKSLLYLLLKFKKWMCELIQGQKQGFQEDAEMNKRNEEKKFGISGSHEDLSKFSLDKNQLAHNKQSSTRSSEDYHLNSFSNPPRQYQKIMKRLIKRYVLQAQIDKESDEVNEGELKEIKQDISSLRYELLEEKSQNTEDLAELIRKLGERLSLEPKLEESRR
TRPC6 inh: mouse TRPC6 channel inhibitors, primary screen, cell-based, HEK293, membrane potential dye; B-score at 10 µM; ACh-evoked depolarization; active compounds read low; AID 2553, 2010; Short transient receptor potential channel 6 (Mus musculus), Q61143; 1.1% of 310,000 active;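 active = B-score under library mean minus 3 SD, initial fluorescence not abnormally high, positive integrated signal ratio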;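 also: B-score derived from integrated fluorescence ratio over the kinetic read; more negative B-score means stronger inhibition of depolarization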
TRPC4 act: activators of mouse TRPC4 channel, primary screen, Fluo4 calcium, HEK293 TRPC4beta/mu-opioid cells. Short transient receptor potential channel 4 (Mus musculus), Q9QUQ5. Fluo4 calcium fluorescence; active compounds read high. B-score at 10 µM. 0.49% of 310,000 active;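 active = B-score above 5 SD of library B-scores, and initial fluorescence ratio not above library mean plus 5 SD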;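 also: positive B-score marks a calcium rise read as TRPC4 activation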
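system = HEK293 cells stably co-expressing mouse TRPC4beta and mu-opioid receptor | schedule = Fluo4 dye loading 45 min at room temperature, 110 s recording | measure = B-scored integrated calcium fluorescence ratio | signal = Fluo4 calcium-sensitive dye fluorescence, kinetic, 1 Hz baseline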
TRPC4 PAM: positive allosteric modulators of TRPC4, primary screen, cell-based, mouse TRPC4beta, HEK293 mu-opioid, Fluo-4 calcium; Short transient receptor potential channel 4 (Mus musculus), Q9QUQ5; DAMGO EC20, Fluo-4 Ca2+ flux; active compounds read high; B-score at 10 µM; 0.42% of 310,000 active; AID 2227, 2009;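 active = B-score of calcium response area above 5 SD of library B-scores, with initial fluorescence ratio within 5 SD of library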;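 also: B-score of integrated fluorescence ratio over time as area under calcium response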
Platelet DG rel: inhibitors of platelet dense granule secretion, primary screen, cell-based, MLPCN, human platelets | human platelet-rich plasma, SFLLRN dense granule ATP release, luminescence | inhibition, %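 (compounds screened at 7.5 µM in platelet-rich plasma)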 | 0.22% of 300,000 active | AID 1663, 2009;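 active = mean replicate score, as percent of positive control, at or above 50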
TRPC4 sel inh 2: mouse TRPC4 off-target activity of TRPC6 inhibitors, second screen | shares compounds with TRPC6 inh | HEK293 TRPC4/MOR, membrane potential dye fluorescence; channel activated by saturating DAMGO dose | inhibition, % at 10 µM | 42% of 920 active;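 active = compounds whose fluorescence signal differed from control wells by over 3 SD, either direction, in both duplicate plates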
TRPC4 spec: mouse TRPC4 modulation by TRPC6 hits, confirmation, selectivity assay for TRPC6 inhibitor project, cell-based, HEK293 TRPC4/mu-opioid, membrane potential dye. shares compounds with TRPC6 inh. membrane potential fluorescence. activity change, negative = inhibition, % at 10 µM. 61% of 920 active;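 active = rise or fall in signal beyond 3 SD of buffer-only wells in both replicate plates, either sign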;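 also: integrated kinetic ratio of fluorescence range over baseline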
HEK293 MPD ctr 2-1: nonspecific membrane potential effects, parental HEK293, confirmation, counter-screen for TRPC6 inhibitor project, cell-based, second counter screen. shares compounds with TRPC6 inh. parental HEK293 membrane potential dye fluorescence; maximal acetylcholine challenge after compound addition. signal change vs control, % at 10 µM. 31% of 920 active. AID 2779, 2010;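 active = membrane potential signal moving either way by over 3 SD of the maximum-effect control, in both duplicate plates, meaning non-specific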
HEK293 MPD ctr-1: membrane potential modulation in parental HEK293, confirmation, counter-screen for TRPC6 inhibitor project, cell-based. 60% of 920 active. parental HEK293 membrane potential dye fluorescence. shares compounds with TRPC6 inh. membrane potential signal change, % at 10 µM;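 active = membrane potential signal shifting up or down by more than 3 SD of buffer-only wells, on both duplicate plates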
HEK293 MPD ctr-2: parental HEK293 membrane potential modulation, confirmation, counter-screen for TRPC6 modulator project, cell-based; shares compounds with TRPC6 inh; membrane potential dye fluorescence; membrane potential signal change, % at 10 µM; 51% of 2,400 active;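 active = membrane potential signal moves up or down beyond 5 SD from buffer-only wells, on both duplicate plates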
HEK293 MPD ctr 2-2: parental HEK293 nonspecific activity of TRPC6 modulators, second screen | shares compounds with TRPC6 inh | membrane potential dye fluorescence; after compound, maximal acetylcholine stimulation | inhibition, % at 10 µM | 14% of 2,400 active;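 active = membrane potential signal drops by more than 5 SD from the mean control signal, in both duplicate plates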;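 also: plate controls were acetylcholine ECmax control wells for no effect and buffer only wells for full effect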
TRPC4/MOR mod: TRPC4 modulation by TRPC6 hit compounds, confirmation, selectivity assay for TRPC6 modulator project, cell-based, HEK293 TRPC4/mu-opioid, membrane potential dye, mouse | shares compounds with TRPC6 inh | membrane potential fluorescence | percent change from control (negative = decrease, positive = increase), % at 10 µM | 69% of 2,400 active;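 active = membrane potential signal moved up or down beyond 5 SD of buffer control wells, in both duplicate plates, actives on both sides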;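 also: plate controls were assay buffer wells for no effect and DAMGO maximal-effect wells for full effect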
TRPC4 ctr inh 2: mouse TRPC4 off-target activity of TRPC6 modulators, second screen; shares compounds with TRPC6 inh; HEK293 TRPC4/mu-opioid, membrane potential dye fluorescence; stimulated with maximal-effect DAMGO; inhibition, % at 10 µM; 55% of 2,400 active; AID 488928;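 active = drop in membrane potential signal beyond 5 SD of the control wells in both duplicate plates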;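 also: TRPC4 counter screen for TRPC6 hits run under conditions tuned for TRPC6 not TRPC4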
TRPC6 block conf: mouse TRPC6 channel inhibitors, confirmation, HEK293 cells, membrane potential dye, duplicate; ACh-evoked depolarization; inhibition, % at 10 µM; 43% of 3,300 active; shares compounds with TRPC6 inh;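 active = fluorescence ratio falls more than 5 SD below the full-stimulation control mean, in both duplicate runs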;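 also: integrated fluorescence ratio of peak minus minimum over baseline after agonist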
TRPC6 act confirm: mouse TRPC6 channel activators, confirmation, HEK293 cells, membrane potential dye, duplicate | shares compounds with TRPC6 inh | HEK293-TRPC6 membrane potential dye fluorescence, FDSS | activation, % at 10 µM | 11% of 2,800 active | AID 488961, 2010;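 active = ratio signal rise beyond 5 SD above unstimulated control wells' mean, seen in both duplicate runs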;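 also: plate controls were buffer EC0 wells for no effect and acetylcholine ECmax response for full effect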
* hit, by the source's call; i = inactive; · = no result shown.

SMILES	TRPC4 inh	TRPC6 act	TRPC6 inh	TRPC4 act	TRPC4 PAM	Platelet DG rel	HEK293 MPD ctr-2	HEK293 MPD ctr 2-2	TRPC4/MOR mod	TRPC4 ctr inh 2	TRPC6 block conf	TRPC6 act confirm	others
COCCCNc1cc(C)nc2ccccc12	-6*	i	-7.4*	i	i	-3	-264%*	i	-50%*	63%*	i	i
COc1ccnc(-n2cccc2C#N)c1C#N	i	i	i	i	i	-4	·	·	·	·	·	·
CN(C)CCC(=O)N1c2ccccc2Sc2ccc(C(F)(F)F)cc21	i	i	-6.3*	i	i	-1	88%*	92%*	14%*	38%*	89%*	·
CCN(CCn1cccn1)Cc1cn[nH]c1-c1ccc(-c2ccccc2)cc1	i	i	i	i	i	0	·	·	·	·	·	·
CCN(CC)c1ccc(/C=C2/C(=O)ON=C2C)cc1	i	13*	i	i	i	5	799%*	i	59%*	i	i	133%*
CC(=O)Nc1ccc(NC(=O)c2ccccc2CC[N+](=O)[O-])cc1	i	i	i	i	i	5	·	·	·	·	·	·
Cc1c(C)n(CCN(C)C)c2ncnc(NCc3ccccc3)c12	i	i	i	i	i	-6	·	·	·	·	·	·
O=S(=O)(NN1CCOCC1)c1ccc(Cl)s1	i	i	i	i	i	-9	·	·	·	·	·	·
O=[N+]([O-])c1cccc(-c2cc3cccc[n+]3cc2-c2cccc([N+](=O)[O-])c2)c1	i	i	-10*	i	i	-1	-395%*	i	-74%*	70%*	56%*	i
COc1ccc(S(=O)(=O)N2CCCCCC2)cc1C(=O)NCCOc1ccc(C)cc1	i	i	-5.5*	i	i	27	172%*	i	27%*	i	i	·
CCOC(=O)c1ccc(NC(=O)CCNS(=O)(=O)c2cc(Br)cnc2N)cc1	i	i	-6.9*	i	i	-3	i	i	-20%*	i	79%*	i
COc1cccc(N2CCN(C3CCCC(C)C3)CC2)c1 (configuration not stated)	i	i	-5.8*	i	i	-5	184%*	i	38%*	48%*	i	·
CCCCCN(C(=O)CCC(=O)OC(C)C(=O)c1ccc(Cl)cc1)c1c(N)n(CCCC)c(=O)[nH]c1=O (configuration not stated)	i	i	i	i	i	·	·	·	·	·	·	·
Cc1ccc(S(=O)(=O)/C(C#N)=C/c2c(N3CCN(C)CC3)nc3c(C)cccn3c2=O)cc1	i	i	-6.8*	i	i	-4	i	i	-17%*	83%*	i	i
CCOc1ccc(CNCCNC(=O)c2nonc2N)cc1	i	i	i	i	i	5	·	·	·	·	·	·
O=S(=O)(c1ccc(Cl)cc1)N1CCCC(C(F)(F)F)C1 (configuration not stated)	i	i	i	i	i	-1	·	·	·	·	·	·
O=C(Nc1ccc(O)cc1)/C(=C\C=C\c1ccccc1)NC(=O)c1ccccc1	i	i	-5.6*	i	i	-9	i	i	i	37%*	i	i
COc1cccc(C(=O)Nc2cc([N+](=O)[O-])ccc2N2CCN(C)CC2)c1	i	i	-11*	i	i	-5	-372%*	i	-61%*	56%*	50%*	i
Nc1c2c(nc3ccn(Cc4ccccc4)c(=O)c13)CCC2	i	i	-7.5*	i	i	1	·	·	·	·	73%*	i	TRPC4 sel inh 2=72%*;TRPC4 spec=-22%*;HEK293 MPD ctr 2-1=-10%*;HEK293 MPD ctr-1=-353%*
O=C(CN1CCC(C(=O)c2ccc3c(c2)OCCO3)CC1)NCc1ccc(F)cc1	i	i	i	i	i	-5	·	·	·	·	·	·
c1ccc(Cn2c(CNc3nc4ccccc4n3CCN3CCCCC3)nc3ccccc32)cc1	i	i	-6.7*	i	i	-24	·	·	·	·	i	i	TRPC4 sel inh 2=59%*;TRPC4 spec=11%*;HEK293 MPD ctr 2-1=284%*;HEK293 MPD ctr-1=6.9%*
O=C(CCCN1C(=O)c2cccc3cccc(c23)C1=O)N1CCN(c2ccc(F)cc2)CC1	i	i	i	i	i	5	·	·	·	·	·	·
